This passage reports IC50 results from ChEMBL document CHEMBL3797186, “Single Residue Substitutions That Confer Voltage-Gated Sodium Ion Channel Subtype Selectivity in the NaV1.7 Inhibitory Peptide GpTx-1” (J Med Chem, 2016).

This experiment addresses Sodium channel protein type 5 subunit alpha (Homo sapiens, UniProt Q14524). Nature of the experiment: Inhibition of human Nav1.5 expressed in HEK293 cells assessed as inward peak current by ion-works quattro patch clamp electrophysiology method. In kind it is cell-based. The procedure, abridged:
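Stable HEK293 line expressing human NaV1.5, recorded by population patch clamp on the IonWorks Quattro.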
In general terms: The patch-clamp technique gives a direct electrical read-out from membranes.

pIC50: −log10 of the molar value. Positions of bridges follow the written chain, without caps; N, C: chain ends. Residues, ends and D or L forms follow the SMILES beside them.

Chain of Sodium channel protein type 5 subunit alpha (Q14524 whole entry): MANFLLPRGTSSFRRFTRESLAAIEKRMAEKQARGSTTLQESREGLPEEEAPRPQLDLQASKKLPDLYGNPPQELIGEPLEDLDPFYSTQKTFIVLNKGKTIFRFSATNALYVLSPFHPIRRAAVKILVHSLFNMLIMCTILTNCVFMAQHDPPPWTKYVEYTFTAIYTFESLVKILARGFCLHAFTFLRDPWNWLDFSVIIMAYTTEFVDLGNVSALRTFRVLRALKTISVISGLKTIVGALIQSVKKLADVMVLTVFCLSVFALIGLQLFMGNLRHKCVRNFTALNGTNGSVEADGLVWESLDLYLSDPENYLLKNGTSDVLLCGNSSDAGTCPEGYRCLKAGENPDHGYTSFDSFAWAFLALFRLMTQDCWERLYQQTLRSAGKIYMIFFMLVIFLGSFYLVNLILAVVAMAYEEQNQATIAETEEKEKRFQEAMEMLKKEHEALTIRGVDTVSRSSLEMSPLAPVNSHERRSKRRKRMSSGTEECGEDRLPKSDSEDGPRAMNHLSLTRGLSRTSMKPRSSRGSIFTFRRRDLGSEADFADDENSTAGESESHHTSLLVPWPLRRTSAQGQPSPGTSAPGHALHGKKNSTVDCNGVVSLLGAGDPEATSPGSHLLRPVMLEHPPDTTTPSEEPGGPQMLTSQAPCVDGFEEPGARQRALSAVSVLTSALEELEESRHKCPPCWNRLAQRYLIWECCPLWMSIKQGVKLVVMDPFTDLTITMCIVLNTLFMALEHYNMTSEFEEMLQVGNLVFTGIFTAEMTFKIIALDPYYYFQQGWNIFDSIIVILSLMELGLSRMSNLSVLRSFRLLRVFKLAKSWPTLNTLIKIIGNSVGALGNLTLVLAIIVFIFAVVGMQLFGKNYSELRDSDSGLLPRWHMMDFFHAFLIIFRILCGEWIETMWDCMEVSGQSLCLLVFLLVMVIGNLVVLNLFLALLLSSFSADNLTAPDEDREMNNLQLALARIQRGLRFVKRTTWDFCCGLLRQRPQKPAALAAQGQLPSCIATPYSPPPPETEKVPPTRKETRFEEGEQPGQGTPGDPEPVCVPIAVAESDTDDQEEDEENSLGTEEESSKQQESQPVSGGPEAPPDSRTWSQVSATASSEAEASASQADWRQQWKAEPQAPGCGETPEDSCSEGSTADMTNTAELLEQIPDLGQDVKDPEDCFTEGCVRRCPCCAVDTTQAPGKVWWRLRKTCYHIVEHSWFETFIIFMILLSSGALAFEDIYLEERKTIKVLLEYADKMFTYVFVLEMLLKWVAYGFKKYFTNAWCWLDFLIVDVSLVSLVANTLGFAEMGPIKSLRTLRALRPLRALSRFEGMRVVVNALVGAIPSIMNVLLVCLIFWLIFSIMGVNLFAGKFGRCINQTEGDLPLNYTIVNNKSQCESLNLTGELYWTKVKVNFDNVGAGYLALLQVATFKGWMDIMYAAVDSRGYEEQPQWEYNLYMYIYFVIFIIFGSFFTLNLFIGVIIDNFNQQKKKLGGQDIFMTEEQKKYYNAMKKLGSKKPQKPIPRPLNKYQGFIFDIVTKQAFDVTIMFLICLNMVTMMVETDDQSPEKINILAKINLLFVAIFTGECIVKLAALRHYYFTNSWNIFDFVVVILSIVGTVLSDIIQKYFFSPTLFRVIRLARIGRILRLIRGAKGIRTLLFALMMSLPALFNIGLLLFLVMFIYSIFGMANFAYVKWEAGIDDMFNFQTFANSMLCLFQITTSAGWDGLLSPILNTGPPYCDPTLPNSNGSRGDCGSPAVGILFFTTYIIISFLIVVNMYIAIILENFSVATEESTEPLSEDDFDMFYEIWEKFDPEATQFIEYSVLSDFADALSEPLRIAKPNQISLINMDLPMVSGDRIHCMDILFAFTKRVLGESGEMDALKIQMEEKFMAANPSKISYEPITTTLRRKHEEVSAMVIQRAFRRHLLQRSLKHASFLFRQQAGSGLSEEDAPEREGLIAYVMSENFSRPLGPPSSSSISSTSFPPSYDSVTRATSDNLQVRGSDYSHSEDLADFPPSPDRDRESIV

One may read the pIC50 as the negative decadic logarithm of the IC50, by convention in mol/L. Take `CSCC[C@@H]1NC(=O)[C@H](Cc2ccccc2)NC(=O)CNC(=O)[C@H](CC(C)C)NC(=O)[C@@H](NC(=O)[C@@H](N)CC(=O)O)CSSC[C@@H]2NC(=O)[C@@H]3CSSC[C@@H](C(=O)N[C@@H](CCCCN)C(=O)N[C@@H](Cc4ccc(O)cc4)C(=O)N[C@H](C(=O)N[C@@H](Cc4ccccc4)C(N)=O)C(C)C)NC(=O)[C@H](Cc4c[nH]c5ccccc45)NC(=O)[C@H](CCCCN)NC(=O)[C@H](Cc4cnc[nH]4)NC(=O)[C@H]([C@@H](C)O)NC(=O)[C@H](CCCNC(=N)N)NC(=O)[C@H](CO)NC(=O)[C@H](CSSC[C@H](NC(=O)[C@H](CCCCN)NC(=O)[C@H](CCCNC(=N)N)NC1=O)C(=O)N[C@@H](Cc1ccc(O)cc1)C(=O)N1CCC[C@H]1C(=O)N[C@@H](CC(=O)O)C(=O)N[C@@H](CC(N)=O)C(=O)N[C@@H](CC(=O)O)C(=O)N[C@@H](CCCCN)C(=O)N3)NC(=O)[C@H](C(C)C)NC(=O)[C@H](CC(C)C)NC(=O)[C@H](CC(N)=O)NC(=O)[C@@H]1CCCN1C(=O)[C@H](CCCNC(=N)N)NC2=O` (H-DCLGFMRKCYPDNDKCCRPNLVCSRTHKWCKYVF-NH2; disulfide 2-17, 9-23, 16-30): the pIC50 was less than 5.30.
Then `CC[C@H](C)[C@@H]1NC(=O)[C@@H]2CSSC[C@@H]3NC(=O)[C@H](C(C)C)NC(=O)[C@H](CC(C)C)NC(=O)[C@H](CCCNC(=N)N)NC(=O)[C@@H]4CCCN4C(=O)[C@H](CCCNC(=N)N)NC(=O)[C@H](CSSC[C@H](NC(=O)[C@@H](N)CC(=O)O)C(=O)N[C@@H](CC(C)C)C(=O)NCC(=O)N[C@@H](Cc4ccccc4)C(=O)N[C@@H](CCSC)C(=O)N[C@@H](CCCNC(=N)N)C(=O)N[C@@H](CCCCN)C(=O)N2)NC(=O)[C@H](CSSC[C@@H](C(=O)N[C@@H](CCCCN)C(=O)N[C@@H](Cc2ccc(O)cc2)C(=O)N[C@H](C(=O)N[C@@H](Cc2ccccc2)C(N)=O)C(C)C)NC(=O)[C@H](Cc2c[nH]c4ccccc24)NC(=O)[C@H](CCCCN)NC(=O)[C@H](Cc2cnc[nH]2)NC(=O)[C@H]([C@@H](C)O)NC(=O)[C@H](CCCNC(=N)N)NC(=O)[C@H](CO)NC3=O)NC(=O)[C@H](CCCCN)NC(=O)[C@H](CC(=O)O)NC(=O)[C@H](CC(N)=O)NC(=O)[C@H](CC(=O)O)NC(=O)[C@@H]2CCCN2C1=O` (H-DCLGFMRKCIPDNDKCCRPRLVCSRTHKWCKYVF-NH2; disulfide 2-17, 9-23, 16-30), with less than 5.30; and `CC[C@H](C)[C@@H]1NC(=O)[C@@H]2CSSC[C@@H]3NC(=O)[C@H](C(C)C)NC(=O)[C@H](CC(C)C)NC(=O)[C@H](CC(N)=O)NC(=O)[C@@H]4CCCN4C(=O)[C@H](CCCNC(=N)N)NC(=O)[C@H](CSSC[C@H](NC(=O)[C@@H](N)CC(=O)O)C(=O)N[C@@H](CC(C)C)C(=O)NCC(=O)N[C@@H](Cc4ccccc4)C(=O)N[C@@H](CCSC)C(=O)N[C@@H](CCCNC(=N)N)C(=O)N[C@@H](CCCCN)C(=O)N2)NC(=O)[C@H](CSSC[C@@H](C(=O)N[C@@H](CCCCN)C(=O)N[C@@H](Cc2ccc(O)cc2)C(=O)N[C@@H](CCC(=O)O)C(=O)N[C@@H](Cc2ccccc2)C(N)=O)NC(=O)[C@H](Cc2c[nH]c4ccccc24)NC(=O)[C@H](CCCCN)NC(=O)[C@H](Cc2cnc[nH]2)NC(=O)[C@H]([C@@H](C)O)NC(=O)[C@H](CCCNC(=N)N)NC(=O)[C@H](CO)NC3=O)NC(=O)[C@H](CCCCN)NC(=O)[C@H](CC(=O)O)NC(=O)[C@H](CC(N)=O)NC(=O)[C@H](CC(=O)O)NC(=O)[C@@H]2CCCN2C1=O` (H-DCLGFMRKCIPDNDKCCRPNLVCSRTHKWCKYEF-NH2; disulfide 2-17, 9-23, 16-30), with less than 5.30; and `CC[C@H](C)[C@@H]1NC(=O)[C@@H]2CSSC[C@@H]3NC(=O)[C@H](C(C)C)NC(=O)[C@H](CC(C)C)NC(=O)[C@H](CC(N)=O)NC(=O)[C@@H]4CCCN4C(=O)[C@H](CCCNC(=N)N)NC(=O)[C@H](CSSC[C@H](NC(=O)[C@@H](N)CC(=O)O)C(=O)N[C@@H](CC(C)C)C(=O)NCC(=O)N[C@@H](Cc4ccccc4)C(=O)N[C@@H](CCSC)C(=O)N[C@@H](CCCNC(=N)N)C(=O)N[C@@H](CCCCN)C(=O)N2)NC(=O)[C@H](CSSC[C@@H](C(=O)N[C@@H](CCCCN)C(=O)N[C@@H](Cc2ccc(O)cc2)C(=O)N[C@H](C(=O)N[C@@H](Cc2ccccc2)C(N)=O)C(C)C)NC(=O)[C@H](Cc2c[nH]c4ccccc24)NC(=O)[C@H](CCCCN)NC(=O)[C@H](Cc2cnc[nH]2)NC(=O)[C@H]([C@@H](C)O)NC(=O)[C@H](CCCNC(=N)N)NC(=O)[C@H](CO)NC3=O)NC(=O)[C@H](CCCCN)NC(=O)[C@H](CC(=O)O)NC(=O)[C@H](CC(N)=O)NC(=O)[C@H](CCCCN)NC(=O)[C@@H]2CCCN2C1=O` (H-DCLGFMRKCIPKNDKCCRPNLVCSRTHKWCKYVF-NH2; disulfide 2-17, 9-23, 16-30), with less than 5.33.
Under `CC[C@H](C)[C@@H]1NC(=O)[C@@H]2CSSC[C@@H]3NC(=O)[C@H](C(C)C)NC(=O)[C@H](CC(C)C)NC(=O)[C@H](CC(N)=O)NC(=O)[C@@H]4CCCN4C(=O)[C@H](CCCNC(=N)N)NC(=O)[C@H](CSSC[C@H](NC(=O)[C@@H](N)CC(=O)O)C(=O)N[C@@H](CC(C)C)C(=O)NCC(=O)N[C@@H](Cc4ccccc4)C(=O)N[C@@H](CCSC)C(=O)N[C@@H](CCCNC(=N)N)C(=O)N[C@@H](CCCCN)C(=O)N2)NC(=O)[C@H](CSSC[C@@H](C(=O)N[C@@H](CCCCN)C(=O)N[C@@H](Cc2ccc(O)cc2)C(=O)N[C@H](C(=O)N[C@@H](Cc2ccccc2)C(N)=O)C(C)C)NC(=O)[C@H](Cc2c[nH]c4ccccc24)NC(=O)[C@H](CCCCN)NC(=O)[C@H](Cc2c[nH]cn2)NC(=O)[C@H]([C@@H](C)O)NC(=O)[C@H](CCCNC(=N)N)NC(=O)[C@H](CO)NC3=O)NC(=O)[C@H](CCC(=O)O)NC(=O)[C@H](CC(=O)O)NC(=O)[C@H](CC(N)=O)NC(=O)[C@H](CC(=O)O)NC(=O)[C@@H]2CCCN2C1=O` (H-DCLGFMRKCIPDNDECCRPNLVCSRTHKWCKYVF-NH2; disulfide 2-17, 9-23, 16-30) stands less than 5.30; under `CSCC[C@@H]1NC(=O)[C@H](Cc2ccccc2)NC(=O)CNC(=O)[C@H](CC(C)C)NC(=O)[C@@H](NC(=O)[C@@H](N)CC(=O)O)CSSC[C@@H]2NC(=O)[C@@H]3CSSC[C@@H](C(=O)N[C@@H](CCCCN)C(=O)N[C@@H](Cc4ccc(O)cc4)C(=O)N[C@H](C(=O)N[C@@H](Cc4ccccc4)C(N)=O)C(C)C)NC(=O)[C@H](Cc4c[nH]c5ccccc45)NC(=O)[C@H](CCCCN)NC(=O)[C@H](Cc4cnc[nH]4)NC(=O)[C@H]([C@@H](C)O)NC(=O)[C@H](CCCNC(=N)N)NC(=O)[C@H](CO)NC(=O)[C@H](CSSC[C@H](NC(=O)[C@H](CCCCN)NC(=O)[C@H](CCCNC(=N)N)NC1=O)C(=O)N[C@@H](Cc1ccc(C(=O)O)cc1)C(=O)N1CCC[C@H]1C(=O)N[C@@H](CC(=O)O)C(=O)N[C@@H](CC(N)=O)C(=O)N[C@@H](CC(=O)O)C(=O)N[C@@H](CCCCN)C(=O)N3)NC(=O)[C@H](C(C)C)NC(=O)[C@H](CC(C)C)NC(=O)[C@H](CC(N)=O)NC(=O)[C@@H]1CCCN1C(=O)[C@H](CCCNC(=N)N)NC2=O`, less than 5.32.
Then `CSCC[C@@H]1NC(=O)[C@H](Cc2ccccc2)NC(=O)CNC(=O)[C@H](CC(C)C)NC(=O)[C@@H](NC(=O)[C@@H](N)CC(=O)O)CSSC[C@@H]2NC(=O)[C@@H]3CSSC[C@@H](C(=O)N[C@@H](CCCCN)C(=O)N[C@@H](Cc4ccc(O)cc4)C(=O)N[C@H](C(=O)N[C@@H](Cc4ccccc4)C(N)=O)C(C)C)NC(=O)[C@H](Cc4c[nH]c5ccccc45)NC(=O)[C@H](CCCCN)NC(=O)[C@H](Cc4cnc[nH]4)NC(=O)[C@H]([C@@H](C)O)NC(=O)[C@H](CCCNC(=N)N)NC(=O)[C@H](CO)NC(=O)[C@H](CSSC[C@H](NC(=O)[C@H](CCCCN)NC(=O)[C@H](CCCNC(=N)N)NC1=O)C(=O)N[C@@H](Cc1ccccc1)C(=O)N1CCC[C@H]1C(=O)N[C@@H](CC(=O)O)C(=O)N[C@@H](CC(N)=O)C(=O)N[C@@H](CC(=O)O)C(=O)N[C@@H](CCCCN)C(=O)N3)NC(=O)[C@H](C(C)C)NC(=O)[C@H](CC(C)C)NC(=O)[C@H](CC(N)=O)NC(=O)[C@@H]1CCCN1C(=O)[C@H](CCCNC(=N)N)NC2=O` (H-DCLGFMRKCFPDNDKCCRPNLVCSRTHKWCKYVF-NH2; disulfide 2-17, 9-23, 16-30), with less than 5.30; and `CC[C@H](C)[C@@H]1NC(=O)[C@@H]2CSSC[C@@H]3NC(=O)[C@H](C(C)C)NC(=O)[C@H](CC(C)C)NC(=O)[C@H](CC(N)=O)NC(=O)[C@@H]4CCCN4C(=O)[C@H](CCCNC(=N)N)NC(=O)[C@H](CSSC[C@H](NC(=O)[C@@H](N)CC(=O)O)C(=O)N[C@@H](CC(C)C)C(=O)NCC(=O)N[C@@H](Cc4ccccc4)C(=O)N[C@@H](CCSC)C(=O)N[C@@H](CCCNC(=N)N)C(=O)N[C@@H](CCCCN)C(=O)N2)NC(=O)[C@H](CSSC[C@@H](C(=O)N[C@@H](CCCCN)C(=O)N[C@@H](Cc2ccc(O)cc2)C(N)=O)NC(=O)[C@H](Cc2c[nH]c4ccccc24)NC(=O)[C@H](CCCCN)NC(=O)[C@H](Cc2cnc[nH]2)NC(=O)[C@H]([C@@H](C)O)NC(=O)[C@H](CCCNC(=N)N)NC(=O)[C@H](CO)NC3=O)NC(=O)[C@H](CCCCN)NC(=O)[C@H](CC(=O)O)NC(=O)[C@H](CC(N)=O)NC(=O)[C@H](CC(=O)O)NC(=O)[C@@H]2CCCN2C1=O` (H-DCLGFMRKCIPDNDKCCRPNLVCSRTHKWCKY-NH2; disulfide 2-17, 9-23, 16-30), with less than 5.30; and `CC[C@H](C)[C@@H]1NC(=O)[C@@H]2CSSC[C@@H]3NC(=O)[C@H](C(C)C)NC(=O)[C@H](CC(C)C)NC(=O)[C@H](CC(N)=O)NC(=O)[C@@H]4CCCN4C(=O)[C@H](CCCNC(=N)N)NC(=O)[C@H](CSSC[C@H](NC(=O)[C@@H](N)CC(=O)O)C(=O)N[C@@H](CC(C)C)C(=O)NCC(=O)N[C@@H](Cc4ccccc4)C(=O)N[C@@H](Cc4cccc5ccccc45)C(=O)N[C@@H](CCCNC(=N)N)C(=O)N[C@@H](CCCCN)C(=O)N2)NC(=O)[C@H](CSSC[C@@H](C(=O)N[C@@H](CCCCN)C(=O)N[C@@H](Cc2ccc(O)cc2)C(=O)N[C@H](C(=O)N[C@@H](Cc2ccccc2)C(N)=O)C(C)C)NC(=O)[C@H](Cc2c[nH]c4ccccc24)NC(=O)[C@H](CCCCN)NC(=O)[C@H](Cc2cnc[nH]2)NC(=O)[C@H]([C@@H](C)O)NC(=O)[C@H](CCCNC(=N)N)NC(=O)[C@H](CO)NC3=O)NC(=O)[C@H](CCCCN)NC(=O)[C@H](CC(=O)O)NC(=O)[C@H](CC(N)=O)NC(=O)[C@H](CC(=O)O)NC(=O)[C@@H]2CCCN2C1=O`, with 5.64.
